Source: PMC5784828 (Biochemical and biophysical research communications, 2018)

Tested on: MDA-MB-231 cells
Test: Scratch cell migration assay
Format: cell-based
Settings: 1 μM, MDA-MB-231, 18 hr
Procedure, shortened: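 MDA-MB-231 cells were grown at 37°C, 5% CO2, in high-glucose DMEM with 10% FBS, L-glutamine, penicillin/streptomycin and 15 mM HEPES. A scratch was made in a confluent monolayer, then test compound or 1% DMSO (solvent control) was added in normal growth medium. The same scratch area was photographed at 0 and 18–24 hr. Duplicate or single wells; four independent experiments; images representative.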

Compound: CN(C)Cc1cccc(N/C(=C2\C(=O)Nc3cc(C(N)=O)ccc32)c2ccccc2)c1 [BIX02188]
- Effect on scratch healing (cell migration): showed inhibition of scratch healing
